This is an account of results in ChEMBL document CHEMBL1142896, “The synthesis of amphipathic prodrugs of 1,2-diol drugs with saccharide conjugates by high regioselective enzymatic protocol” (Bioorg Med Chem, 2007).

Data set [1] can be described thus: Partition coefficient, log P of the compound. It counts as physicochemical. To be noted: octanol/water. The method in brief:
(§1)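 Shake-flask partitioning between n-octanol and phosphate buffer pH 7.4; phases mixed 15 min, centrifuged at 1 · 10⁴ rpm for 5 min, separated. Each layer diluted tenfold and analysed by HPLC (UV detection 228–232 nm, methanol/water 80:20 eluent). D7.4 calculated from the layer concentrations; triplicate, mean reported.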

The nature of data set [2]: Distribution coefficient, log D at pH 7.4. The data set is classed as physicochemical. Particulars: octanol/water. The method in brief:
as §1

Data set [3] is described as follows: Half life of hydrolysis in hydrochloric acid buffer at pH 1.2. The data set is classed as ADME. The method in brief: (§2)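 Non-enzymatic chemical hydrolysis at 37 °C in 0.2 M hydrochloric acid buffer pH 1.2 (simulated gastric fluid) or 0.2 M phosphate buffer pH 7.4. 25 mM dioxane stock diluted 1:10 into thermostated buffer. Remaining ester followed by HPLC. Pseudo-first-order k_obsd fitted, and t1/2 derived from it.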

The nature of data set [4]: Half life of hydrolysis in phosphate buffer at pH 7.4. It counts as ADME. The method in brief:
as §2

`NC(=O)OCC(O)COc1ccc(Cl)cc1` (stereo unspecified) [CHLORPHENESIN CARBAMATE] registered a lipophilicity (LogP) in data set [1] of 1.44. Moreover, the pH-dependent lipophilicity (Log D) in data set [2] turned out to be 1.44.
Turning to `Cc1ccccc1OCC(O)CO` (stereo unspecified) [MEPHENESIN], the results for the half-life in data set [3] and in data set [4] were 8.75 h and 19.9 h, respectively. Further, the LogP in data set [1] was found to be 1.09. For the same molecule, the “Log D” value in data set [2] stood at 1.09.
